Statin myotox sup: suppressors of simvastatin-induced myotoxicity in C2C12 myotubes; ATP luminescence, 48 h; scaled: DMSO 0, geranylgeraniol control 100; AID 602340; rescue of ATP level, % at 7.49 µM; 0.78% of 330,000 active;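 active = mean ATP rescue above about 67%, or every replicate alone reaching that limit, limit read from the data, passing the limit was not always enough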;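 note: myotubes were challenged with 10 µM simvastatin during compound exposure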
DENV2 CPE: DENV2-induced cell death inhibition; 1.7% of 350,000 active; AID 651640; DENV2-infected cells, cytopathic effect rescue, plate reader; CPE inhibition, % at 9.99 µM; in the data active = CPE inhibition above about 20%, passing the limit was not always enough; tested in BHK-21 cells;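 note: 0% = median of neutral control wells and 100% = median of positive control wells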
E-sel inducer: induces E-selectin expression in human endothelial cells. P16581. 0.37% of 260,000 active. activation, % at 7.58 µM. HUVEC E-selectin immunofluorescence imaging; normalized: neutral wells 0, TNF-alpha wells 100;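 active = mean E-selectin-positive cell signal at least 10% of the positive control, reached in at least 60% of replicates, without over 20% cell loss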
Target sequence (P16581 whole entry, looked up): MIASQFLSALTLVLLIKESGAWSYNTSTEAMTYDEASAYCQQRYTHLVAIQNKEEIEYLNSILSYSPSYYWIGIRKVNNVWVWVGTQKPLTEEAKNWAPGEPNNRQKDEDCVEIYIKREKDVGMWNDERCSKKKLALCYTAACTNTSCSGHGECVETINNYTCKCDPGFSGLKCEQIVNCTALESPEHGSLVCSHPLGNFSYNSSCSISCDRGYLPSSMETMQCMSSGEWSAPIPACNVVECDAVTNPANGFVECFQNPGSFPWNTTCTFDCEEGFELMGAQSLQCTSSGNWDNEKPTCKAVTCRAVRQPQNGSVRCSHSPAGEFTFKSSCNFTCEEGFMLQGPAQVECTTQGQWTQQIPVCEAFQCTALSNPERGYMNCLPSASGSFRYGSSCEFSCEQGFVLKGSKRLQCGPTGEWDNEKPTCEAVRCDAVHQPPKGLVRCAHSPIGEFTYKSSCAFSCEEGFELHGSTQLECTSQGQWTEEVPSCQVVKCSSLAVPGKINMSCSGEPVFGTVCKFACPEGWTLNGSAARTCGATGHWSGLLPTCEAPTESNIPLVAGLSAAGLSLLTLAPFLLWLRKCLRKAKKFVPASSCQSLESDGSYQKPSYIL
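Read-out basis: % PE-positive cells; Test system: HUVEC primary endothelial cells; Technique: immunofluorescence imaging; Dosing: single-point compound dose.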
Active calls of the source: *; ? = inconclusive; . = no result shown. Sampled rows, rich in hits. Any-hit rate of the full collection: about 2.2%.

SMILES	Statin myotox sup	DENV2 CPE	E-sel inducer
COc1cccc(C(=O)NCc2ccc3c(c2)OCO3)c1	19	-2	4
CN1[C@H](CO)[C@@H]2c3ccccc3N(C(=O)Nc3ccccc3F)C[C@@H]21	-1	-3	0
CCNC(=O)C[C@@H]1CC[C@H]2[C@@H](COc3ccc(NC(=O)Nc4cccc(F)c4)cc3C(=O)N2C)O1	-4	2	0
Fc1ccc(CN2CCN3CCCC3C2C2CCCCC2)cc1F (centres undefined)	-9	.	.
C[C@H](CO)N1C[C@H](C)[C@@H](CN(C)S(=O)(=O)c2cn(C)cn2)Oc2ccc(NC(=O)Nc3ccc(F)cc3)cc2CC1=O	-10	.	61*
CSc1ccccc1C(=O)N1CCN(c2cccc(Cl)c2)CC1	.	0	.
COc1ccc(NC(=O)Nc2cccc3c2O[C@@H](CN(C)C(=O)Nc2cccc4ccccc24)[C@@H](C)CN([C@@H](C)CO)C3=O)cc1	31	-4	0
COc1cccc(CNC(=O)C[C@H]2C=C[C@@H](NS(=O)(=O)c3ccccc3OC)[C@@H](CO)O2)c1	.	.	0
COc1ccc(NC(=O)N(C)C[C@H]2Oc3c(NC(=O)NC(C)C)cccc3C(=O)N([C@H](C)CO)C[C@@H]2C)cc1	96*	1	0
C[C@@H]1CCCCO[C@H](CN(C)Cc2ccccc2)[C@H](C)CN([C@@H](C)CO)C(=O)c2cc(NC(=O)CCCN(C)C)ccc2O1	-69	.	0
C[C@H]1CN([C@@H](C)CO)C(=O)Cc2cc(NC(=O)CCCCCC(=O)Nc3ccccc3N)ccc2O[C@H]1CN(C)Cc1ccc(-c2ccccc2)cc1	142*	3	13
Cc1ccc(S(=O)(=O)N(C)C[C@@H]2OCCCC[C@@H](C)Oc3ccc(NC(=O)C4CCCCC4)cc3C(=O)N([C@H](C)CO)C[C@@H]2C)cc1	-40	-7	2
COc1ccc(NC(=O)N(C)C[C@H]2Oc3c(NC(=O)NC4CCCCC4)cccc3C(=O)N([C@@H](C)CO)C[C@H]2C)cc1	-14	-7	0
C[C@@H]1CN([C@H](C)CO)C(=O)c2cccc(NC(=O)Nc3ccc(F)cc3)c2O[C@H]1CN(C)Cc1ccncc1	58	?	40*
COc1ccccc1C#Cc1ccc([C@@H]2[C@H]3CN(C(=O)C4CC4)CCCCN3[C@H]2CO)cc1	.	8	.
O=C(Cc1cn2ccsc2n1)Nc1ccccc1Oc1ccccc1	101*	.	.
C[C@@H]1CCCCO[C@H](CN(C)C(=O)C2CCCCC2)[C@H](C)CN([C@H](C)CO)C(=O)c2cc(NS(=O)(=O)c3ccc(Cl)cc3)ccc2O1	.	39*	0
C=C(NC(=O)C(=C)NC(=O)c1csc(C2=NC3c4csc(n4)C4NC(=O)c5csc(n5)C(C(C)(O)C(C)O)NC(=O)C5CSC(=N5)/C(=C/C)NC(=O)C(C(C)O)NC(=O)c5csc(n5)C3(CC2)NC(=O)C(C)NC(=O)C(=C)NC(=O)C(=C)NC(=O)C(C(C)C)NC2C=Cc3c(C(C)O)cc(nc3C2O)C(=O)OC4C)n1)C(N)=O (centres undefined)	.	60*	.
O=C(C[C@@H]1C[C@@H]2c3cc(NC(=O)C4CCC4)ccc3O[C@@H]2[C@@H](CO)O1)NCC1CC1	-2	-3	0
CC(C)CC#Cc1cnc2c(c1)C(=O)N([C@H](C)CO)C[C@H](C)[C@H](CN(C)C(=O)CN1CCOCC1)O2	1	-6	0
CCCN(C)C[C@H]1Oc2ncc(-c3cccnc3)cc2C(=O)N([C@H](C)CO)C[C@H]1C	4	1	-1
COc1cc(OC)cc(C(=O)NNc2nc3cc4c(cc3s2)OCO4)c1	3	6	0
COc1ccc(Cl)cc1N(C(=O)c1ccco1)C(C(=O)NC1CCCC1)c1ccco1 (centres undefined)	-5	75*	.
CC(C)CC#Cc1cnc2c(c1)C(=O)N([C@H](C)CO)C[C@H](C)[C@@H](CN(C)C(=O)c1ccccc1F)O2	-3	.	0
CCC(=O)N1C[C@H](C)[C@H](OC)CN(C)C(=O)c2cc(NC(=O)Nc3ccc(Cl)cc3)ccc2OC[C@@H]1C	-13	-2	0
SMILES	Statin myotox sup	DENV2 CPE	E-sel inducer
COc1ccc(NC(=O)/C=C/c2ccc(OC(F)F)cc2)cn1	61	?	0
COc1cccc(-c2ccc([C@H]3[C@H](CO)N(C(C)=O)C34CN(C(C)=O)C4)cc2)c1	.	-4	0
C=CCn1c(=N)n(CC(=O)c2ccc(Br)s2)c2ccccc21	-44	-10	69*
Cc1noc(C)c1NC(=O)N(C)C[C@@H]1Oc2ccc(NC(=O)CCN3CCOCC3)cc2C(=O)N([C@@H](C)CO)C[C@@H]1C	.	?	-2
COc1cccc(-c2csc(N3CCN(C(=O)Nc4ccccc4OC)CC3)n2)c1	77*	3	.
CCCN1Cc2cccc(C(=O)Nc3ccc4c(c3)OCCO4)c2C1=O	-5	94*	0
COc1cc(C2NC(C(=O)O)Cc3c2[nH]c2ccccc32)cc(OC)c1OC (centres undefined)	-12	.	.
C[C@@H]1CN([C@H](C)CO)C(=O)c2cccc(NC(=O)C3CCOCC3)c2O[C@@H]1CN(C)C(=O)Nc1ccc(C(F)(F)F)cc1	9	-4	0
Cc1ccc(S(=O)(=O)N2CCCCC2)cc1NC(=O)CCOc1ccccc1	.	72*	.
Cc1ccc(S(=O)(=O)Nc2ccc3c(c2)CC(=O)N([C@H](C)CO)C[C@H](C)[C@@H](CN(C)CC2CCCCC2)O3)cc1	64	6	0
Cc1nc2scc(C)n2c(=O)c1S(=O)(=O)Nc1ccc(N2CCOCC2)cc1	10	-6	.
Cc1cc(=O)oc2c(C)c(OCC(=O)N3CCN(c4ccc(F)cc4)CC3)ccc12	-1	?	.
O=C(CSCc1ccc([N+](=O)[O-])cc1)Nc1ccc(S(=O)(=O)N2CCCCCC2)cc1	-28	80*	-1
C[C@@H]1CCCCO[C@@H](CN(C)CC2CCCCC2)[C@@H](C)CN([C@@H](C)CO)C(=O)c2cc(NC(=O)c3ccccc3)ccc2O1	.	-6	0
CC(C)CC#Cc1cnc2c(c1)C(=O)N([C@H](C)CO)C[C@@H](C)[C@@H](CN(C)C(=O)Cc1ccccc1)O2	40	10	0
COc1cccc(C(C(=O)NC(C)(C)C)N(C(=O)CCC(=O)Nc2cc(C)on2)C(C)(C)C)c1OC (centres undefined)	67*	.	.
O=C(Nc1ccccc1)N1CCCCN2[C@H](CO)[C@@H](c3ccc(C#CC4CC4)cc3)[C@@H]2C1	.	10	0
CO[C@H]1CN(C)C(=O)c2cc(NC(=O)c3ccc(F)cc3)ccc2OC[C@H](C)N(C(=O)c2ccc(F)cc2)C[C@H]1C	-10	6	0
CNC[C@@H]1Oc2ccc(NS(=O)(=O)c3ccc(C)cc3)cc2CC(=O)N([C@H](C)CO)C[C@H]1C	-15	42*	5
COCC(=O)N1[C@@H](CO)[C@H](c2ccc(-c3cccc(OC)c3)cc2)C12CN(C(C)=O)C2	.	31*	0
O=C(NCC[C@@H]1CC[C@H](NS(=O)(=O)c2ccc(Cl)cc2)[C@H](CO)O1)c1ccc2c(c1)OCO2	19	-4	0
CCCNC(=O)c1onc(CSc2ccc(Cl)cc2)c1C(=O)NCCC(C)C	75*	.	0
O=C(c1ccccc1F)N1CC2(C1)[C@@H](c1ccccc1)[C@@H](CO)N2CC1CCOCC1	.	7	0
CC1CN(C(=O)COC(=O)CSc2ccc(C(N)=O)cc2[N+](=O)[O-])CC(C)O1 (centres undefined)	.	-5	219*
